This note sets out measurements from article PMC3184254 (Nature Chemical Biology, 2011).

One assay deals with panel of 24 kinases. The experiment in a line: Kinase selectivity panel. Type of assay: biochemical. Conditions: at 1 μM; 24 kinases.
For assay [1], the system named is H3K9me2 levels in 22RV1 cells. The experiment in a line: H3K9me2 in-cell western, 22RV1. The following applies: Homo sapiens, 22Rv1, read-out: IC50 for reduction of H3K9me2 levels. Type of assay: cell-based.
Assay [2] has as its system H3K9me2 at EGFP provirus and MAGEA2 promoter in mES cells. The experiment in a line: ChIP of H3K9me2 in mES cells. In kind it is cell-based, mouse. The following applies: 500 nM for 3 or 7 d.
A further assay deals with MDA-MB-231 cells. Kind of assay: Clonogenicity assay, MDA-MB-231. Type of assay: cell-based, human.
For another assay, the system named is MCF7 cells. The experiment in a line: Clonogenicity assay, MCF7. Type of assay: cell-based, human.
Assay [3] deals with HSC1-EF1α-EGFP-Puromycin retrovirus in J1 mES cells. Kind of assay: Reactivation of silent EGFP retrovirus vector, flow cytometry. Type of assay: cell-based, mouse.
Assay [4] has as its system H3K9me2 levels in J1 mES cells. The experiment in a line: Cellular potency. In kind it is cell-based. The following applies: Mus musculus, 48 h, read-out: IC50 cellular potency.
A further assay addresses adrenergic α1B receptor (Rattus norvegicus, UniProt P15823). The experiment in a line: Ricerca Selectivity Panel, adrenergic α1B. Type of assay: binding.
For the next assay, the target named is T1, SETD8 (Homo sapiens, UniProt Q9NQR1).
T1 sequence (Q9NQR1 1-393): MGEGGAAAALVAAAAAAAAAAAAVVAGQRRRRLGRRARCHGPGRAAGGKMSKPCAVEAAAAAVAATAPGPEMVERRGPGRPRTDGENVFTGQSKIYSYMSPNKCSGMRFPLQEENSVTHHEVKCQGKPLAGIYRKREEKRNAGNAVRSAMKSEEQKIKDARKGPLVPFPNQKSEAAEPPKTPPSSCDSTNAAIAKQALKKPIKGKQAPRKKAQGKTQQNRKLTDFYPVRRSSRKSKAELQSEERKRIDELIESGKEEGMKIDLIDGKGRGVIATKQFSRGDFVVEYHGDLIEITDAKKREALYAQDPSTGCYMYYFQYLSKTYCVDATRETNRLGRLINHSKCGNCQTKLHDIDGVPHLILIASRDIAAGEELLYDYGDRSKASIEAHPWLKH
Kind of assay: SAHH-coupled assay, SETD8. In kind it is biochemical. In a few lines: (§1)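 A fluorescence-based coupled assay used S-adenosyl-L-homocysteine hydrolase to follow conversion of cofactor SAM to SAH by the methyltransferase. IC50 values are the average of at least two separate experiments.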

Another assay has as its target M2 (Homo sapiens, UniProt P08172). Kind of assay: M2 functional assay. In kind it is cell-based.
The target in assay [5] is T2, G9a (Homo sapiens, UniProt Q96KQ7).
T2 sequence (Q96KQ7 1-1210): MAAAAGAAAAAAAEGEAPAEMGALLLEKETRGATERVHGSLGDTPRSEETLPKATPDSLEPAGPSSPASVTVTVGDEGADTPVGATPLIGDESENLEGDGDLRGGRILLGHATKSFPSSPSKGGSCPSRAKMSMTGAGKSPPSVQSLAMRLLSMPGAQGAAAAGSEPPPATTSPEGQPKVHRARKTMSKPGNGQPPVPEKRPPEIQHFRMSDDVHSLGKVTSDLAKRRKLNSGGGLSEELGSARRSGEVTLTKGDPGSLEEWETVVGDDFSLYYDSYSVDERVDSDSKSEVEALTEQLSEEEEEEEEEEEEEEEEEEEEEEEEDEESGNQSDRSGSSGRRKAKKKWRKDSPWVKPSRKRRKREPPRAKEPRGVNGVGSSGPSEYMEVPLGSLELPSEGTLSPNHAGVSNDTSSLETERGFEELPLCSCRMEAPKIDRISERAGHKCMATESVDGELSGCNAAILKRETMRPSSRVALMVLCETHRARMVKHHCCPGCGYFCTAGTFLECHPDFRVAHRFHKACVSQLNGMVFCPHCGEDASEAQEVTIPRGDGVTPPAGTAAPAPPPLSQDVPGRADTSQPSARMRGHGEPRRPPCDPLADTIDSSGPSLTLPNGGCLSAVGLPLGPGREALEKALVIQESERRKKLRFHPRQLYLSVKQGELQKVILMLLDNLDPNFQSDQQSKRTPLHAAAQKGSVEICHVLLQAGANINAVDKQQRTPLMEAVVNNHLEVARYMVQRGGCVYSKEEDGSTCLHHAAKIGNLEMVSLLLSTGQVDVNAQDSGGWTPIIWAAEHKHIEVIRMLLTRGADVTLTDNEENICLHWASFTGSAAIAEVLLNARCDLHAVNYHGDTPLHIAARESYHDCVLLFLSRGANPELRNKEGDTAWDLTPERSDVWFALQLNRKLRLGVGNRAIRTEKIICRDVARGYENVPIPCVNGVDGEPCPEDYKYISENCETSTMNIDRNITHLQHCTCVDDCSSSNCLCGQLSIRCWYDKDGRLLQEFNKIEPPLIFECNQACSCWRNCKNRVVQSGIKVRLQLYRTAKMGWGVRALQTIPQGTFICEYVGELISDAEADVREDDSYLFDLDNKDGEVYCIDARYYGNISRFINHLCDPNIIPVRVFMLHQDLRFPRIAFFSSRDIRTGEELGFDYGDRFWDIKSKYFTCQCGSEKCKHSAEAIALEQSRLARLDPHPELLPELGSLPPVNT
The experiment in a line: Endoproteinase-coupled microfluidic capillary electrophoresis. In kind it is biochemical.

Assay [6] deals with T2, G9a. The experiment in a line: Surface plasmon resonance. Type of assay: binding. Conditions: SPR.
For a further assay, the target named is T3, SETD7 (Homo sapiens, UniProt Q8WTS6).
T3 sequence (Q8WTS6 1-366): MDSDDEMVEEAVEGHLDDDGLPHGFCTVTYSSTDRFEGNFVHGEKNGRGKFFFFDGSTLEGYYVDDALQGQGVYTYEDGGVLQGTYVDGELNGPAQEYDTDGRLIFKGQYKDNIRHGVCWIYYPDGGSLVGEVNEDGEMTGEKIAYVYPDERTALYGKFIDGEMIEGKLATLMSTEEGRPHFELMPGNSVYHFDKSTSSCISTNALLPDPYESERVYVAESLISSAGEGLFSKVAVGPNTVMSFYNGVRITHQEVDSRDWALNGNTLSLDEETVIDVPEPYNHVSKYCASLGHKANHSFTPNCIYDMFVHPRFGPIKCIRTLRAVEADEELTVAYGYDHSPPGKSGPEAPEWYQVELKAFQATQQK
Kind of assay: SAHH-coupled assay, SETD7. In kind it is biochemical. In a few lines: as §1

Assay [7] addresses T2, G9a. Kind of assay: G9a fluorescence-polarization peptide displacement assay. In kind it is binding.
In assay [8] the test system is H3K9me2 at genomic loci on chr3 and chrX in MCF7 cells. Kind of assay: ChIP-chip with H3K9me2 antibody. In kind it is cell-based, human. The following applies: 320 nM for 14 d.

SMILES strings stand for the structures. Read-outs that look alike come from different tables or passages of the source.

Chain of M2 (P08172 whole entry): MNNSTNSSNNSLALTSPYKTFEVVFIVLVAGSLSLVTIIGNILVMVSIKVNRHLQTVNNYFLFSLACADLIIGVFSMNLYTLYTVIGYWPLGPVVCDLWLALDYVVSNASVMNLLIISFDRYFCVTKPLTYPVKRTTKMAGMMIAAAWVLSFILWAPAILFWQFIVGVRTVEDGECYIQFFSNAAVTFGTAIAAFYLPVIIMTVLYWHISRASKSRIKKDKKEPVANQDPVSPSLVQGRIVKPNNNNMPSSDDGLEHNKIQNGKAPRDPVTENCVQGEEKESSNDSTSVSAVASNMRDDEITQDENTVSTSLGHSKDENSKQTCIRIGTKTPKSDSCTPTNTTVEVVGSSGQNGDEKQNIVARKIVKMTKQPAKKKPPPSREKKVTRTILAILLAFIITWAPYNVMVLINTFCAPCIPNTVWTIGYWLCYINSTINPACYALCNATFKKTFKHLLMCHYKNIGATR
Chain of adrenergic α1B receptor (P15823 whole entry): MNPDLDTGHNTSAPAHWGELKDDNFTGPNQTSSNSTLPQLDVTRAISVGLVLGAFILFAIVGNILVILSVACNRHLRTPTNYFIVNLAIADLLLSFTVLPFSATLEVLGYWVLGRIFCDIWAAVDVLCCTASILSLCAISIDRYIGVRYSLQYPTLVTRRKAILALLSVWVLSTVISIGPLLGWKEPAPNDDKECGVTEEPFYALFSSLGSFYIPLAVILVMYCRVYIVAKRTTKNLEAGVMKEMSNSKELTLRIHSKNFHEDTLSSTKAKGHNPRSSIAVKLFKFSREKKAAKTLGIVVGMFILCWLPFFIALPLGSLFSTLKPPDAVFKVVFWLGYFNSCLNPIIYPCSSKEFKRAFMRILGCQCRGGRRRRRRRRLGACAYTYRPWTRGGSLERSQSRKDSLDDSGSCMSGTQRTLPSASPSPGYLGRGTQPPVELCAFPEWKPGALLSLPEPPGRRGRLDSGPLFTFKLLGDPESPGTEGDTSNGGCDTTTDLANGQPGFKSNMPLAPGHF

Molecule `COc1cc2c(NC3CCN(C(C)C)CC3)nc(C3CCCCC3)nc2cc1OCCCN1CCCC1` [UNC0638] yielded an inhibition in the assay on panel of 24 kinases of less than 10%. Further, the IC50 in [1] was 48 nM; in [4] it was 138 nM; on SETD8 it was greater than 10000 nM; against SETD8 (SAHH-coupled assay), “inactive”; against M2 it was 480 ± 10 nM; at SETD7 it was greater than 10000 nM. Moreover, the IC50 result at SETD7 (SAHH-coupled assay) was “inactive”. The “H3K9me2 at EGFP provirus and MAGEA2 promoter (ChIP)” value in [2] was “decreased H3K9me2 at both targets by day 3”. Also, the clonogenicity result was “much less effect” with MDA-MB-231 cells and “marked concentration-dependent reduction of clonogenicity” in the assay with MCF7 cells. The “EGFP+ cells, maximal level” value in assay [3] (day 10, UNC0638 100, 250 or 500 nM, untreated 36%) was found to be 63%. In addition, the “EGFP+ cells” value in [3] (day 12) is recorded as 75%. For the same molecule, on adrenergic α1B receptor, at 1 µM the inhibition was 69%. The “mechanism of action versus peptide substrate” value on G9a [5] (Km of the peptide increased linearly with UNC0638 concentration) is on record as “competitive with the peptide substrate”. In addition, the “mechanism of action versus cofactor SAM” value on G9a [5] (apparent Km of SAM remained constant) is recorded as “noncompetitive with cofactor SAM”. Moreover, the “disassociation rate (kd)” value at G9a [6] worked out at 0.057 s⁻¹. For the same molecule, the “displacement of fluorescein-labeled 15-mer H3 peptide (residues 1–15)” value on G9a [7] is recorded as “high efficiency”. For the same molecule, the “genomic regions containing H3K9me2 on chr3 and chrX” value in [8] is reported as “significantly fewer genomic regions containing H3K9me2”.
